SMILES strings stand for the structures. Bounds are passed on as bounds.

What all share (assay type): functional, cell-based
In one assay the test system is A549. Kind of assay: Cytotoxicity against human A549 cells after 24 hrs by MTT assay. As to conditions: A549, 24 h. The procedure, abridged: (§1)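 ATCC cells kept adherent at 37 °C, 5% CO2 (A549: F12K + 10% FBS; HepG2, MCF-7: MEM + 1 mM pyruvate + 10% FBS; CAKI 1: McCoy's + 10% FBS). Seeded and grown 24 h, then exposed 24 h to compounds in FBS-free medium (final DMSO 0.25%). PBS wash, MTT 0.5 mg/mL in phenol-red-free MEM for 3 h at 37 °C, formazan dissolved in DMSO, read at A540. Two experiments in triplicate; IC50 derived.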
(In general: Formazan colour is commonly taken as a measure of viable cells.)

The next assay concerns CAKI-1. Nature of the assay: Cytotoxicity against human Caki1 cells after 24 hrs by MTT assay. The following applies: CAKI-1, 24 h. The procedure, abridged:
as §1

A further assay deals with HepG2. Nature of the assay: Cytotoxicity against human HepG2 cells after 24 hrs by MTT assay. The following applies: HepG2, 24 h. The procedure, abridged: as §1
The subject of another assay is MCF7. Kind of assay: Cytotoxicity against human MCF7 cells after 24 hrs by MTT assay. As to conditions: MCF7, 24 h. The procedure, abridged:
as §1

The term IC50 denotes the concentration at which inhibition is half-maximal. A low value points to higher potency. For the compound `CC(=O)O[C@H](C[C@@H](OC(C)=O)C(C)(C)O)[C@@H](C)[C@H]1CC[C@@]2(C)[C@@H]3CC=C4[C@@H](CCC(=O)C4(C)C)[C@]3(C)[C@]3(O)C[C@]12CO3` [LEUCOPAXILLONE B], the IC50 with A549 came to 155 µM; with CAKI-1 it was 30.3 µM; with HepG2 it was 86.9 µM; in the assay on MCF7 it was 86.9 µM.
As for `CC(=O)O[C@H](C[C@@H](OC(C)=O)C(C)(C)O)[C@@H](C)[C@H]1CC[C@@]2(C)[C@@H]3CC=C4[C@@H](CCC(=O)C4(C)C)[C@]3(C)CC[C@]12CO` [LEUCOPAXILLONE A], the IC50 with A549 was above 300 µM; with CAKI-1 it was 108 µM; with HepG2, 96.7 µM; in the assay on MCF7, 7.94 µM.
For `CC(=O)OC(C)(C)/C=C/C(=O)[C@](C)(O)[C@H]1[C@H](O)C[C@@]2(C)[C@@H]3CC=C4[C@H](C[C@H](O)C(=O)C4(C)C)[C@]3(C)C(=O)C[C@]12C` [CUCURBITACIN B], the IC50 amounted to 46.6 µM in the assay with A549, 7.1 µM in the assay on CAKI-1, 0.76 µM in the assay with HepG2 and 0.78 µM in the assay with MCF7.
